Test results taken from ChEMBL document CHEMBL1137739, “Synthesis of chlorovinyl sulfones as structural analogs of chalcones and their antiplasmodial activities” (Eur J Med Chem, 2009).

Columns and labels:
[1] = target: T1, Histidine-rich protein PFHRP-II (Plasmodium falciparum) (UniProt P05227); experiment: Inhibition of acetate buffer-induced hemozoin formation at 1.25 to 25 mM/well after 48 hrs; assay type: functional; design: scale not given: the % may be the effect or the level left
T1 sequence (whole entry): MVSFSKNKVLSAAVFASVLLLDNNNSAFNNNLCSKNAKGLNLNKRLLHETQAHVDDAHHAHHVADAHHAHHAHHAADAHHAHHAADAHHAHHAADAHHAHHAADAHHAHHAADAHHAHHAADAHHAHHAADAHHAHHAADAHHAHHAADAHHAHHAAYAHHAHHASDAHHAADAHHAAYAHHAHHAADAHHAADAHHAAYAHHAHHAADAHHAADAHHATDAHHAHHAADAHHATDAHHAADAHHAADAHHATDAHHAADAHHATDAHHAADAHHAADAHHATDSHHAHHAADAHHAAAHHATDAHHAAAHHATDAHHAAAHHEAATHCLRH
How it was run: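 Hemin chloride solution (4 mM, in DMSO) was mixed in triplicate with compounds in DMSO at final 1.25–25 per well. Controls were water or DMSO. Reaction was started with 0.2 M acetate buffer pH 4.4 and run at 37 °C for 48 h. Pellets were centrifuged, washed twice with DMSO, dissolved in 0.2 N NaOH, diluted 1:2 in 0.1 N NaOH, and absorbance read at 405 nm.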

Plasmodium falciparum [2] = experiment: Antimalarial activity as inhibition of chloroquine-resistant Plasmodium falciparum mediated mice (Mus musculus) hemoglobin hydrolysis at 5 mM after 18 hrs; assay type: functional; design: scale not given: the % may be the effect or the level left
How it was run: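 Parasite extract was incubated with native mouse haemoglobin, GSH (10 mM as added) and 0.2 M acetate buffer pH 5.4, with inhibitors added in DMSO, at 37 °C for 18 h. Reactions were stopped with reducing sample buffer and run on SDS-PAGE. Digestion was scored by densitometry of the 14 kDa globin band against a DMSO control, as intensity/mm2 ± SD.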

Plasmodium falciparum [3] = experiment: Antimalarial activity as parasite development after 48 hrs against chloroquine-sensitive Plasmodium falciparum W2 by FACS analysis; assay type: functional, organism-based; conditions: W2, 48 h, in the assay text read “chloroquine-resistant” for “chloroquine-sensitive”
How it was run: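 Sorbitol-synchronized ring-stage P. falciparum W2, started at 0.1% parasitemia, grown in RPMI-1640 with 10% human serum under 3% O2/6% CO2/91% N2. Inhibitors were added from 1000× DMSO stocks for 48 h with no medium change. Cells were fixed in 1% formaldehyde/PBS pH 7.4 for 48 h at room temperature, then stained with 1 nM YOYO in 0.1% Triton X-100/PBS. Nucleated erythrocytes were counted by flow cytometry. IC50 came from nonlinear fits of % control parasitemia against concentration, duplicate experiments.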

Plasmodium berghei [4] = experiment: Antimalarial activity as reduced parasitaemia at day 4 in Peter's assay against Plasmodium berghei ANKA infected in NIH mice (Mus musculus) at 20 mg/kg intraperitoneal dose 2 hrs post infection then daily over 4 days; assay type: functional; design: scale not given: the % may be the effect or the level left
How it was run: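 NIH mice (18–23 g) were infected i.p. with 10^6 P. berghei-infected red cells. Compound was dissolved in DMSO (0.1 M), diluted in 2% saline–Tween 20, and given at 20 mg/kg i.p. once daily for 4 days, starting 2 h after infection. Day-4 parasitemia was read from Giemsa-stained smears as % of untreated controls. Survival was also recorded. Analysis used one-way ANOVA and t-tests.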

Plasmodium berghei [5] = experiment: Antimalarial activity as survival in Peter's assay at day 4 against Plasmodium berghei ANKA infected in NIH mice (Mus musculus) at 20 mg/kg intraperitoneal dose 2 hrs post infection then daily over 4 days
Plasmodium berghei [6] = experiment: Antimalarial activity as reduced parasitaemia at day 4 in Peter's assay against Plasmodium berghei ANKA infected in NIH mice (Mus musculus) at 25 mg/kg intraperitoneal dose 2 hrs post infection then daily for 4 days; assay type: functional; design: scale not given: the % may be the effect or the level left
How it was run: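 Chloroquine reference arm: NIH mice (18–23 g) were infected i.p. with 10^6 P. berghei-infected red cells and given 25 mg/kg once daily for 4 days, starting 2 h post-infection. Day-4 parasitemia was counted on Giemsa-stained smears, expressed relative to untreated controls, with survival recorded.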

Plasmodium berghei [7] = experiment: Antimalarial activity as survival at day 4 in Peter's assay against Plasmodium berghei ANKA infected NIH mice (Mus musculus) at 25 mg/kg intraperitoneal dose 2 hrs post infection then daily for 4 days; assay type: functional
How it was run: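 NIH mice (18–23 g) were infected i.p. with 10^6 P. berghei-infected erythrocytes. Dosing started 2 h later, i.p. once daily for 4 days, with compounds at 20 mg/kg and chloroquine at 25 mg/kg, from 0.1 M DMSO stocks diluted in 2% saline–Tween 20. Day-4 parasitaemia was read from Giemsa smears as % of untreated control, and survival as % of mice. Analysis used one-way ANOVA and t-tests.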

Structure (SMILES) | Activity [1] [%] | Activity (Plasmodium falciparum [2]) [%] | IC50 (Plasmodium falciparum [3]) [nM] | Activity (Plasmodium berghei [4]) [%] | Activity (Plasmodium berghei [5]) [%] | Activity (Plasmodium berghei [6]) [%] | Activity (Plasmodium berghei [7]) [days]
COc1cc(/C=C(\Cl)S(=O)(=O)c2ccccc2)cc(OC)c1OC | < 5 | <5 | 10000 | – | – | – | –
O=S(=O)(/C(Cl)=C/c1cc2ccccc2nc1Cl)c1ccccc1 | < 5 | 28.49 | 25 | – | – | – | –
CC(C)CC(=O)N[C@H](C(=O)N[C@H](C(=O)N[C@@H](CC(C)C)[C@@H](O)CC(=O)N[C@@H](C)C(=O)N[C@@H](CC(C)C)[C@@H](O)CC(=O)O)C(C)C)C(C)C [PEPSTATIN] | – | 93.77 | – | – | – | – | –
O=S(=O)(/C(Cl)=C/c1ccc(Cl)c(Cl)c1)c1ccccc1 | < 5 | 95.04 | 59 | 13.4 | 50 | – | –
N#Cc1ccc(/C=C(\Cl)S(=O)(=O)c2ccccc2)cc1 | < 5 | 44.73 | > 10000 | – | – | – | –
O=S(=O)(/C(Cl)=C/c1ccc(F)cc1)c1ccccc1 | < 5 | 52.72 | > 10000 | – | – | – | –
O=S(=O)(/C(Cl)=C/c1ccc2ccccc2c1)c1ccccc1 | < 5 | 84.59 | 58 | 6.25 | 72 | – | –
O=S(=O)(/C(Cl)=C/c1ccccc1Cl)c1ccccc1 | < 5 | 65.81 | > 10000 | – | – | – | –
O=S(=O)(/C(Cl)=C/c1cccc2ccccc12)c1ccccc1 | < 5 | 76.69 | 75 | – | – | – | –
O=S(=O)(/C(Cl)=C/c1ccc(Cl)cc1)c1ccccc1 | < 5 | 74.92 | 83 | – | – | – | –
CC(=O)N[C@@H](CC(C)C)C(=O)N[C@@H](CC(C)C)C(=O)N[C@H](C=O)CCCNC(=N)N [LEUPEPTIN] | – | 89.75 | – | – | – | – | –
O=S(=O)(/C(Cl)=C/c1ccc2c(c1)OCO2)c1ccccc1 | < 5 | 37.34 | 53 | – | – | – | –
CCN(CC)CCCC(C)Nc1ccnc2cc(Cl)ccc12 (stereo not drawn) [CHLOROQUINE] | 84.2 | 26.92 | – | – | – | 3 | 30
O=S(=O)(/C(Cl)=C/c1ccc(Cl)cc1Cl)c1ccccc1 | < 5 | 75.3 | 960 | – | – | – | –
O=S(=O)(/C(Cl)=C/c1ccccc1)c1ccccc1 | < 5 | 59.33 | > 10000 | – | – | – | –
COc1cc(OC)c(OC)cc1/C=C(\Cl)S(=O)(=O)c1ccccc1 | < 5 | 11.07 | > 10000 | – | – | – | –
COc1cc(OC)c(/C=C(\Cl)S(=O)(=O)c2ccccc2)c(OC)c1 | < 5 | <5 | 10000 | – | – | – | –
O=[N+]([O-])c1ccc(/C=C(\Cl)S(=O)(=O)c2ccccc2)cc1 | < 5 | 79.19 | 73 | – | – | – | –
COc1ccc(/C=C(\Cl)S(=O)(=O)c2ccccc2)cc1 | < 5 | <5 | 470 | – | – | – | –
